Results as given in ChEMBL document CHEMBL1141882, “Synthesis and biological testing of purine derivatives as potential ATP-competitive kinase inhibitors” (J Med Chem, 2005).

Experiments:
[1] = target: Rho-associated protein kinase 2 (Homo sapiens) (UniProt O75116); assay: Inhibition of human Rho-dependent protein kinase-II at 30 uM
[2] = target: Dual specificity mitogen-activated protein kinase kinase 1 (Homo sapiens) (UniProt Q02750); assay: Inhibition of human Mitogen activated protein kinase kinase 1 (MEK1) at 30 uM
Sequence of Dual specificity mitogen-activated protein kinase kinase 1 (Homo sapiens) (Q02750 whole entry): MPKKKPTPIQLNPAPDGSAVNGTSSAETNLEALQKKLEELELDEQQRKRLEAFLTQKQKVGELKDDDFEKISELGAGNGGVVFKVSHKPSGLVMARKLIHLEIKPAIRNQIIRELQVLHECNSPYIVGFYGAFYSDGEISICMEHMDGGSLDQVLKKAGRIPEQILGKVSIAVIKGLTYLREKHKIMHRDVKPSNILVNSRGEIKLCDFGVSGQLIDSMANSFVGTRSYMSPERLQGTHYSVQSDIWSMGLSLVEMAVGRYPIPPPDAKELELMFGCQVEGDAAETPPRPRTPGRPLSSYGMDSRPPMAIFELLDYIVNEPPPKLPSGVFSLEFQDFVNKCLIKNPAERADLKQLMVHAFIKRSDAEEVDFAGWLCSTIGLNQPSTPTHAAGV
How it was run: (§1)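 Kinase activity assayed with ATP at 100 µM, deliberately higher than usual assay ATP levels because the inhibitors are assumed ATP-competitive. Results are reported as percent inhibition of each kinase.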

[3] = target: Mitogen-activated protein kinase 14 (Homo sapiens) (UniProt Q16539); assay: Inhibition of human stress-activated protein kinase-2 alpha (p38 MAP-kinase) at 30 uM
How it was run: as §1

[4] = target: Mitogen-activated protein kinase 9 (Homo sapiens) (UniProt P45984); assay: Inhibition of human c-Jun N-terminal kinase-2 alpha-2 at 30 uM
Sequence of Mitogen-activated protein kinase 9 (Homo sapiens) (P45984 whole entry, looked up): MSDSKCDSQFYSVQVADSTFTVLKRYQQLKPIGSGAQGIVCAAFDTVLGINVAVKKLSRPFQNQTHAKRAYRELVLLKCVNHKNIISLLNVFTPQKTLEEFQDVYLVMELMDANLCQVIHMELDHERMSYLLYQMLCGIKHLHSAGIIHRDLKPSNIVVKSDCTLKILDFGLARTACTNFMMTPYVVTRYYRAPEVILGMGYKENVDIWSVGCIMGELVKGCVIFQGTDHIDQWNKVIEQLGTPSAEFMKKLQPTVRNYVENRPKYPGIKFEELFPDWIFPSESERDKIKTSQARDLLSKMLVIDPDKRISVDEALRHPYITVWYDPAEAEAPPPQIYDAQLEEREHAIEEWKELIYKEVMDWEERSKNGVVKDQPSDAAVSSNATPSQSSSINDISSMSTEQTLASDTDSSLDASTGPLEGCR
How it was run: as §1

[5] = target: Ca2+/calmodulin-dependent protein kinase II (CaM kinase II) (Rattus norvegicus) (UniProt P11275+P08413+P15791+P11730); assay: Inhibition of rat Calcium/calmodulin-dependent protein kinase type II at 30 uM; format: protein assay
How it was run: as §1

[6] = target: RAC-alpha serine/threonine-protein kinase (Homo sapiens) (UniProt P31749); assay: Inhibition of human Protein kinase B alpha at 30 uM
Sequence of RAC-alpha serine/threonine-protein kinase (Homo sapiens) (P31749 whole entry): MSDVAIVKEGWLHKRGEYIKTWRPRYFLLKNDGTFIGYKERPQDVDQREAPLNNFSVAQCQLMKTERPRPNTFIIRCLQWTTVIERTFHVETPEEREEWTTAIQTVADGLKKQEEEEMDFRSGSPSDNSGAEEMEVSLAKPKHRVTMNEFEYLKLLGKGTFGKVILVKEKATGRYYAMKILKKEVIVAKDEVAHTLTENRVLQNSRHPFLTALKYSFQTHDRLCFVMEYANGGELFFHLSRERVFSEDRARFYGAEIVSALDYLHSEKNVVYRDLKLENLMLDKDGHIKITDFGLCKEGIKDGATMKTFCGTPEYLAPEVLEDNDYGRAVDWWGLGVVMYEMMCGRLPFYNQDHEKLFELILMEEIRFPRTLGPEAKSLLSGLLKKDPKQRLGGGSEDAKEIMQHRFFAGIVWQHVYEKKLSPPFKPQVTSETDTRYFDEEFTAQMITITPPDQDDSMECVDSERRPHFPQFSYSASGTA
How it was run: as §1

[7] = target: Tyrosine-protein kinase Lck (Homo sapiens) (UniProt P06239); assay: Inhibition of human lymphocyte protein tyrosine kinase Lck at 30 uM
Sequence of Tyrosine-protein kinase Lck (Homo sapiens) (P06239 2-509 limits assumed): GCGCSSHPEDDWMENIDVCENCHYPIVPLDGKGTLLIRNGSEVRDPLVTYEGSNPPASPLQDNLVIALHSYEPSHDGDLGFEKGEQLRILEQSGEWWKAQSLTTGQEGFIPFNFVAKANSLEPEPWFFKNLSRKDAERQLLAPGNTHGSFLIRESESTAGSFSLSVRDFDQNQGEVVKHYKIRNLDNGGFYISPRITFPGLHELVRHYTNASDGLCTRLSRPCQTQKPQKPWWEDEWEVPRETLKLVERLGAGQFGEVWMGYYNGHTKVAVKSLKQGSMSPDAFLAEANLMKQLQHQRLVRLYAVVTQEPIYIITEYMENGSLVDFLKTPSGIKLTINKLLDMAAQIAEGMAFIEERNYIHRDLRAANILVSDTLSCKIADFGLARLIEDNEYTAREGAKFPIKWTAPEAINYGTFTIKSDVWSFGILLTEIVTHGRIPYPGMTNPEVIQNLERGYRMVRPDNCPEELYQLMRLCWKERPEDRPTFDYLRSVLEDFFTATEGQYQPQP
How it was run: as §1

[8] = target: Glycogen synthase kinase-3 beta (Homo sapiens) (UniProt P49841); assay: Inhibition of human Glycogen synthase kinase-3 beta at 30 uM
Sequence of Glycogen synthase kinase-3 beta (Homo sapiens) (P49841 whole entry, looked up): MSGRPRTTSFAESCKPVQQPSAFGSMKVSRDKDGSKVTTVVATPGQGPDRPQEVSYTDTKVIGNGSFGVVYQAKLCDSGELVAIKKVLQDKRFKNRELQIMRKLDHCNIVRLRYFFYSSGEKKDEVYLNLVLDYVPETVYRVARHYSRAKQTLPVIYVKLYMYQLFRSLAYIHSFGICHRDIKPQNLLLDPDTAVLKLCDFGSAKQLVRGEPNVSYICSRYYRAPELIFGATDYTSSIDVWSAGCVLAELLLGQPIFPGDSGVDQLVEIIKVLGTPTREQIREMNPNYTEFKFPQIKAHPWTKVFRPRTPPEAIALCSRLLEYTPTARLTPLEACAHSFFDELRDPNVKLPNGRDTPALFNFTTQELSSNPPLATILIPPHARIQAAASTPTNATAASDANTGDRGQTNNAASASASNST
How it was run: as §1

[9] = target: RAF proto-oncogene serine/threonine-protein kinase (Homo sapiens) (UniProt P04049); assay: Inhibition of human RAF proto-oncogene serine/threonine-protein kinase at 30 uM
Sequence of RAF proto-oncogene serine/threonine-protein kinase (Homo sapiens) (P04049 whole entry): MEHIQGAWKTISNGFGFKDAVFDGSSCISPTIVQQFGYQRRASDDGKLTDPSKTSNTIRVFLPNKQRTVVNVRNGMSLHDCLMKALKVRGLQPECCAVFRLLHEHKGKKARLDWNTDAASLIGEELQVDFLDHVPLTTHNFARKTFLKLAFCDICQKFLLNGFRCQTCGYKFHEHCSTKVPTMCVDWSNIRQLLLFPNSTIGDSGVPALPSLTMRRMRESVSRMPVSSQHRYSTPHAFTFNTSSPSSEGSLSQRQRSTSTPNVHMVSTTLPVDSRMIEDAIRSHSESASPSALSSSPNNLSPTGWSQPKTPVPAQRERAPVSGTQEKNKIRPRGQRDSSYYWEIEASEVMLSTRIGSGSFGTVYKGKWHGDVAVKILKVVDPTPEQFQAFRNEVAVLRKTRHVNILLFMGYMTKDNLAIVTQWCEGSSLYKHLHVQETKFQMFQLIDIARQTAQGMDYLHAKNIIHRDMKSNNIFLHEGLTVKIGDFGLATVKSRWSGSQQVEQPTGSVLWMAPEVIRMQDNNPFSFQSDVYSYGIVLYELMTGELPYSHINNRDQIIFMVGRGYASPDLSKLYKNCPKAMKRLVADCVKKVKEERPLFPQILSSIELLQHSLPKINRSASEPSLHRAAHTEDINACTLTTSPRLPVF
How it was run: as §1

[10] = target: Mitogen-activated protein kinase 8 (Homo sapiens) (UniProt P45983); assay: Inhibition of human c-Jun N-terminal kinase-1 alpha-1 at 30 uM
Sequence of Mitogen-activated protein kinase 8 (Homo sapiens) (P45983 whole entry): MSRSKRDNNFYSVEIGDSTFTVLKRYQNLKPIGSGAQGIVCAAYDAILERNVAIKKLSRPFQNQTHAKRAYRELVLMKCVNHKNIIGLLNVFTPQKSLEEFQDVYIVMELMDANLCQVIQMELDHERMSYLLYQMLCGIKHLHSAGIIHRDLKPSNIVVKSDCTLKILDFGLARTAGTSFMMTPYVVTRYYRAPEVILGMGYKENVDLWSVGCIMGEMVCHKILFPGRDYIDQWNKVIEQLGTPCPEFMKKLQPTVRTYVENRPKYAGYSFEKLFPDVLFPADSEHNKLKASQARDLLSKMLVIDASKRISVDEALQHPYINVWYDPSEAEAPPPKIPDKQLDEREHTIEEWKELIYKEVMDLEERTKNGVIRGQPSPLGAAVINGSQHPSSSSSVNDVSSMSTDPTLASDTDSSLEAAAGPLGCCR
How it was run: as §1

[11] = target: Mitogen-activated protein kinase 1 (Homo sapiens) (UniProt P28482); assay: Inhibition of human Mitogen-activated protein kinase 2 at 30 uM
Sequence of Mitogen-activated protein kinase 1 (Homo sapiens) (P28482 whole entry): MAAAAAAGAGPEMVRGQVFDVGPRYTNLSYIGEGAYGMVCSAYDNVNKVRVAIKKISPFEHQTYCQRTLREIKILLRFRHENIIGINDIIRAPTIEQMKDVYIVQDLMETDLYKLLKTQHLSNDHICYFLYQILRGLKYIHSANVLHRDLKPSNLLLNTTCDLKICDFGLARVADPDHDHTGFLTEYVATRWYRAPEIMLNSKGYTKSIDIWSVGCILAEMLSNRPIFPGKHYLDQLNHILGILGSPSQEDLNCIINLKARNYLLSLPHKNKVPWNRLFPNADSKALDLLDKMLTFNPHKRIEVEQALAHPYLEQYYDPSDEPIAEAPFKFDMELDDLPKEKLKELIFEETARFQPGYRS
How it was run: as §1

[12] = target: Mitogen-activated protein kinase 10 (Rattus norvegicus) (UniProt P49187); assay: Inhibition of rat c-Jun N-terminal kinase-3 at 30 uM
Sequence of Mitogen-activated protein kinase 10 (Rattus norvegicus) (P49187 whole entry): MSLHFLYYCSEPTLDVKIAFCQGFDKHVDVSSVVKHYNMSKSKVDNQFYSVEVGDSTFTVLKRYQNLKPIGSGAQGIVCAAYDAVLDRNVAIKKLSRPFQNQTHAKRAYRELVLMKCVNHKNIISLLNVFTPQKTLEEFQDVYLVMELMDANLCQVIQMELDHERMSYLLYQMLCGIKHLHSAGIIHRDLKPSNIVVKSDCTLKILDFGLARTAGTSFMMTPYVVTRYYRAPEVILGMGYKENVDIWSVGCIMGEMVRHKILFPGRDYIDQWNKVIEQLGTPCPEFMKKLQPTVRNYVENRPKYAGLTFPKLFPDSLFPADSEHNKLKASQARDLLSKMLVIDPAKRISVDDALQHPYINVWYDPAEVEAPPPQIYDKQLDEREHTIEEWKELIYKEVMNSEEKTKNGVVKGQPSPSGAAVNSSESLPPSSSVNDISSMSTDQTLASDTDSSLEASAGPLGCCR
How it was run: as §1

[13] = target: cAMP-dependent protein kinase (PKA) (Homo sapiens) (UniProt P22694+P17612+P22612); assay: Inhibition of human cAMP-dependent protein kinase (PKA); format: protein assay; design: concentration or dose not given beside the values; conditions: concentration not given here
[14] = target: Protein kinase C alpha type (Homo sapiens) (UniProt P17252); assay: Inhibition of human Protein kinase C alpha; design: concentration or dose not given beside the values; conditions: concentration not given here

Row | inhibition [1] [%] | inhibition [2] [%] | inhibition [3] [%] | inhibition [4] [%] | inhibition [5] [%] | inhibition [6] [%] | inhibition [7] [%] | inhibition [8] [%] | inhibition [9] [%] | inhibition [10] [%] | inhibition [11] [%] | inhibition [12] [%] | inhibition [13] [%] | inhibition [14] [%] | Compound
1 | 2 | 1 | 67 | 0 | 0 | 13 | 12 | 0 | 0 | 0 | 0 | 0 | 0 | 0 | Fc1ccc(Cn2cnc3c(Sc4ccccc4)ncnc32)cc1
2 | 9 | 7 | 29 | 0 | 8 | 29 | 20 | 22 | 14 | 2 | 1 | 16 | 3 | 17 | Cn1c(-c2ccccc2)nc2c(Sc3ccc(F)cc3)ncnc21
3 | 0 | 5 | 23 | 8 | 5 | 31 | 17 | 26 | 24 | 2 | 1 | 12 | 0 | 17 | Cn1c(-c2ccccc2)nc2c(-c3ccc(F)cc3)ncnc21
4 | 9 | 0 | 18 | 0 | 0 | 0 | 0 | 0 | 1 | 0 | 0 | 0 | 0 | 3 | Fc1ccc(Oc2[nH]cnc3ncnc2-3)cc1
5 | 0 | 0 | 12 | 0 | 4 | 0 | 1 | 0 | 8 | 0 | 0 | 8 | 0 | 7 | Cn1cnc2c(/C=C/c3ccccc3)ncnc21
6 | 37 | 2 | 72 | 1 | 0 | 0 | 13 | 0 | 29 | 0 | 12 | 8 | 10 | 9 | Fc1ccc(Sc2ncnc3[nH]cnc23)cc1
7 | 6 | 6 | 38 | 10 | 5 | 0 | 2 | 0 | 12 | 10 | 12 | 9 | 1 | 7 | Cn1cnc2c(Sc3ccc(F)cc3)ncnc21
8 | 0 | 4 | 0 | 0 | 0 | 0 | 18 | 26 | 44 | 0 | 42 | 5 | 0 | 2 | Cn1cnc2c(Nc3ccccc3)ncnc21
9 | 52 | 34 | 30 | 0 | 2 | 18 | 42 | 0 | 24 | 13 | 48 | 10 | 40 | 17 | Fc1ccc(Nc2[nH]cnc3ncnc2-3)cc1
10 | 7 | 4 | 6 | 4 | 7 | 9 | 7 | 13 | 10 | 0 | 7 | 13 | 0 | 18 | c1ccc(C[n+]2c[nH]c3ncncc32)cc1
11 | 5 | 4 | 64 | 0 | 0 | 1 | 16 | 0 | 0 | 0 | 0 | 0 | 0 | 0 | Fc1ccc(Sc2ncnc3c2ncn3Cc2ccccc2)cc1
12 | 5 | 4 | 36 | 8 | 8 | 14 | 16 | 0 | 10 | 1 | 3 | 7 | 11 | 18 | Cn1c(-c2ccc(S(C)(=O)=O)cc2)nc2c(Sc3ccccc3)ncnc21
13 | 16 | 1 | 12 | 1 | 0 | 0 | 11 | 0 | 3 | 1 | 6 | 0 | 11 | 8 | c1ccc(Oc2ncnc3[nH]cnc23)cc1
14 | 36 | 41 | 56 | 0 | 6 | 0 | 56 | 11 | 22 | 0 | 4 | 0 | 0 | 23 | c1ccc(Sc2[nH]cnc3nccc2-3)cc1
15 | 1 | 6 | 64 | 0 | 3 | 1 | 0 | 1 | 0 | 0 | 0 | 0 | 0 | 0 | c1ccc(Cn2cnc3c(Sc4ccccc4)ncnc32)cc1
16 | 1 | 3 | 8 | 0 | 2 | 0 | 0 | 5 | 9 | 0 | 3 | 30 | 7 | 7 | COc1ncnc2ncn(Cc3ccc(F)cc3)c12
17 | 33 | 0 | 54 | 0 | 0 | 0 | 5 | 1 | 6 | 0 | 13 | 0 | 8 | 3 | c1ccc(Sc2ncnc3[nH]cnc23)cc1
18 | 0 | 4 | 15 | 5 | 7 | 0 | 1 | 5 | 1 | 3 | 0 | 3 | 0 | 0 | CSc1ccc(-c2nc3c(Sc4ccc(F)cc4)ncnc3n2C)cc1
19 | 28 | 7 | 50 | 0 | 0 | 4 | 22 | 35 | 53 | 1 | 12 | 7 | 13 | 11 | c1ccc(CSc2ncnc3[nH]cnc23)cc1
20 | 0 | 0 | 3 | 0 | 10 | 33 | 11 | 0 | 0 | 0 | 0 | 0 | 0 | 18 | Cn1c(C#CCCO)nc2c(Sc3ccccc3)ncnc21
